Consider 6 molecules from ChEMBL document CHEMBL1135663, “Probing opioid receptor interactions with azacycloalkane amino acids. Synthesis of a potent and selective ORL1 antagonist” (J Med Chem, 2002).

Experiment [1] addresses T1, Nociceptin receptor (Homo sapiens, UniProt P41146). In words: Binding affinity for opioid receptor like type, human Opioid receptor like 1 expressed in membrane homogenates of COS-1 or CHO cells. It is filed as cell-based.
Experiment [2] concerns the target T2, Kappa-type opioid receptor (Homo sapiens, UniProt P41145). In words: Binding affinity for opioid receptor type, human Opioid receptor kappa 1 expressed in membrane homogenates of COS-1 or CHO cells. Format: cell-based.
Experiment [3] addresses Delta-type opioid receptor (Homo sapiens, UniProt P41143). In words: Binding affinity for opioid receptor type, human Opioid receptor delta 1 expressed in membrane homogenates of COS-1 or CHO cells. It is filed as cell-based.
The target of experiment [4] is T3, Mu-type opioid receptor (Homo sapiens, UniProt P35372). In words: Binding affinity for opioid receptor type, human Opioid receptor mu 1 expressed in membrane homogenates of COS-1 or CHO cells. Format: cell-based.
T3 sequence (P35372 whole entry): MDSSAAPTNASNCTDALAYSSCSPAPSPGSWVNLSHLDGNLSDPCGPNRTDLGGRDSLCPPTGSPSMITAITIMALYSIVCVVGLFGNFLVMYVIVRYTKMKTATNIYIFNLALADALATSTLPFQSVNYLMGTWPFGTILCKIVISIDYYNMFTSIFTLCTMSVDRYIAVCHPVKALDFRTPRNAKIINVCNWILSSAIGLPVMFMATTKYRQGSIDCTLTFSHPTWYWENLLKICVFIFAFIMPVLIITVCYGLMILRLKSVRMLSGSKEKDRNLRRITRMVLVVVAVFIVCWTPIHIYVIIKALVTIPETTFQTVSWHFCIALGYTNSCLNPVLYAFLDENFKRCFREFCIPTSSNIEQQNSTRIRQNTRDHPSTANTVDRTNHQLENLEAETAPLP
The target of experiment [5] is T2, Kappa-type opioid receptor. Description: Stimulation of [35S]GTP-gamma-S, binding using COS-human Opioid receptor kappa 1 membranes. It is filed as functional. The procedure, abridged: (§1)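 Agonist-stimulated [35S]GTPγS binding to 5 μg membranes from COS cells transiently expressing human KOR or MOR. Incubation was 1 h at 30 °C with 0.2 nM [35S]GTPγS, GDP and increasing ligand concentrations, giving concentration–response data. Mean ± SEM of at least two separate experiments, each in triplicate.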
(GTPγS is a poorly hydrolysed GTP analogue; its binding reports G protein activation.)

For experiment [6], the target named is T3, Mu-type opioid receptor. In words: Stimulation of [35S]GTP-gamma-S, binding using COS-human Opioid receptor mu 1 membranes. Format: functional. In a few lines:
as §1

In experiment [7] the target is T3, Mu-type opioid receptor. In words: Maximal activation of [35S]GTP-gamma-S, binding using COS-human Opioid receptor mu 1 membranes. Format: functional. The procedure, abridged:
(§2)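 Membranes (5 μg) from COS cells transiently transfected with human KOR or MOR, incubated 1 h at 30 °C with 0.2 nM [35S]GTPγS, GDP and increasing ligand concentrations. Maximal activation is given as percentage of basal [35S]GTPγS binding. Mean ± SEM of at least two separate experiments, each in triplicate.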

The target of experiment [8] is T2, Kappa-type opioid receptor. In words: Maximal activation of [35S]GTP-gamma-S, binding using COS-human Opioid receptor kappa 1 membranes. Format: functional. The procedure, abridged: as §2
Experiment [9] deals with T1, Nociceptin receptor.

pEC50, pKi: −log10 of the molar value. Several values for one entry are separate records, joined by “and”; a condition that tells them apart may be missing. Identical values can stand only once.

Delta-type opioid receptor, sequence (P41143 whole entry): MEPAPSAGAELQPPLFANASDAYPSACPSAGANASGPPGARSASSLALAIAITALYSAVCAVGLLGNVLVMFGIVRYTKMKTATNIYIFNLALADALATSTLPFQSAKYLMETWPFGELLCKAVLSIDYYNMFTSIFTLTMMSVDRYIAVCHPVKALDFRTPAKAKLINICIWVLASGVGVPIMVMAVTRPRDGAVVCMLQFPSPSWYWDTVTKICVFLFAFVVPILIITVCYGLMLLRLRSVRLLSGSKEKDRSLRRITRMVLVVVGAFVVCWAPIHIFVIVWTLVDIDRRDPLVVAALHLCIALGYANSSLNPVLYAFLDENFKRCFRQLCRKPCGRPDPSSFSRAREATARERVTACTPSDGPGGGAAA
T1 sequence (P41146 whole entry): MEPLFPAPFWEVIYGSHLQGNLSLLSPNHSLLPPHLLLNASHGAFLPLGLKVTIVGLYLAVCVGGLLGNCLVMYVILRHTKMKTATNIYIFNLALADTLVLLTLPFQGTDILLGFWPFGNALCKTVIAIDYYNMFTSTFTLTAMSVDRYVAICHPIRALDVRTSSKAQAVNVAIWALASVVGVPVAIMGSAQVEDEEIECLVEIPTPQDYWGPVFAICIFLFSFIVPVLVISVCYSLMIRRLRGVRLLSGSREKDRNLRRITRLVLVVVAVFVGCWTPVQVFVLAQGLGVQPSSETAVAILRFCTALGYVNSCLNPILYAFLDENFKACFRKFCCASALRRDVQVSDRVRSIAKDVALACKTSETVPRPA
T2 sequence (P41145 whole entry): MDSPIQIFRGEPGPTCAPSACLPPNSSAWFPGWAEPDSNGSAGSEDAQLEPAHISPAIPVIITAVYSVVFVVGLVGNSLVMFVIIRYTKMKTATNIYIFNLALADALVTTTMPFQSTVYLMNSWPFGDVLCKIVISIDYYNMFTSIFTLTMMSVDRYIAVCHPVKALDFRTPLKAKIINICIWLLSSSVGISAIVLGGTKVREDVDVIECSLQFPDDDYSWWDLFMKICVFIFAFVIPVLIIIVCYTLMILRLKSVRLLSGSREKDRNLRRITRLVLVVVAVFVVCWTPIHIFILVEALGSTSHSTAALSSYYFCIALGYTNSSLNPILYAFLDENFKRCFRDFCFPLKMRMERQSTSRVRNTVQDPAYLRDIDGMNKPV

A word on the pKi: it is the Ki on a negative log10 scale, so that one unit is a factor of ten. For `CC(=O)N[C@@H](CCCN=C(N)N)C(=O)N[C@H](CC1CCCCC1)C(=O)N[C@@H](Cc1ccccc1)C(=O)N1[C@H](C(=O)N[C@H](CCCN=C(N)N)C(=O)N[C@H](Cc2ccc(Cl)cc2)C(N)=O)CC[C@@H]1C(C)(C)C`, the pKi on Nociceptin receptor [1] is 5.77; in experiment [2], 6.55; in experiment [3], 5.63; on Mu-type opioid receptor [4], 6.43.

For orientation: pEC50 means the EC50 on a negative log10 scale, so that one unit is a factor of ten. A lower pEC50 goes with a high EC50. On to `CC(=O)N[C@@H](CCCNC(=N)N)C(=O)N[C@H](CC1CCCCC1)C(=O)N[C@H]1CC[C@H]2CC[C@@H](C(=O)N[C@H](CCCNC(=N)N)C(=O)N[C@H](Cc3ccc(Cl)cc3)C(N)=O)N2C1=O`, for which the pEC50 in experiment [5] is under 6.00; on Mu-type opioid receptor [6], 5.85. For the same molecule, the pKi at Nociceptin receptor [1] (cos-1) is 7.36; in experiment [2] (cos-1), 6.72; in [3] (cos-1) it was 5.28; on Mu-type opioid receptor [4] (cos-1), 7.12.

As for `CC(=O)N[C@@H](CCCN=C(N)N)C(=O)N[C@H](CC1CCCCC1)C(=O)N[C@H]1C[C@H]2CCC[C@@H](C(=O)N[C@H](CCCN=C(N)N)C(=O)N[C@H](Cc3ccc(Cl)cc3)C(N)=O)N2C1=O`, the negative-log Ki (pKi) at Nociceptin receptor [1] (cos-1) was 5.67; in experiment [2] (cos-1), 5.96; in experiment [3] (cos-1), 4.96; at Mu-type opioid receptor [4] (cos-1), 5.57.

`CC(=O)N[C@@H](CCCN=C(N)N)C(=O)NC(CC1CCCCC1)C(=O)NC1CC[C@H]2CCC[C@@H](C(=O)N[C@H](CCCN=C(N)N)C(=O)NC(Cc3ccc(Cl)cc3)C(N)=O)N2C1=O` (stereo in doubt): the pEC50 in experiment [5] is under 6.00; at Mu-type opioid receptor [6] it was 5.55. Besides, the pKi was 7.46 at Nociceptin receptor [1], 6.36 in [2], 5.15 in experiment [3] and 6.30 on Mu-type opioid receptor [4]. Also, the Activity turned out to be 141% at Mu-type opioid receptor [7] and 117% in experiment [8].

For `CC(=O)N[C@@H](CCCN=C(N)N)C(=O)NC(CC1CCCCC1)C(=O)N[C@H]1CC[C@@H]2SC[C@H](C(=O)N[C@H](CCCN=C(N)N)C(=O)NC(Cc3ccc(Cl)cc3)C(N)=O)N2C1=O` (stereo in doubt), the pKi on Nociceptin receptor [1] (cos-1) was 7.47; in experiment [2] (cos-1), 7.11; in [3] (cos-1), 6.65; at Mu-type opioid receptor [4] (cos-1), 7.28. At Nociceptin receptor [9], this molecule returned a Ke of 40 nM.

On to `CC(=O)N[C@@H](CCCN=C(N)N)C(=O)NC(CC1CCCCC1)C(=O)N[C@H]1CC[C@H]2SC[C@@H](C(=O)N[C@H](CCCN=C(N)N)C(=O)NC(Cc3ccc(Cl)cc3)C(N)=O)N2C1=O` (stereo in doubt), for which the Activity at Mu-type opioid receptor [7] was 207%; in experiment [8] it was 122% and 120%. For the same molecule, the Ke at Nociceptin receptor [9] amounted to 400 nM.
